According to ChEMBL document CHEMBL4184102, “Small molecule SUMOylation activators are novel neuroprotective agents” (Bioorg Med Chem Lett, 2018):
pEC50: −log10 of the molar value.

Columns and labels:
[1] = Cytoprotective activity in BGMK cells assessed as reduction in thapsigargin-induced ER stress-mediated cell death by measuring cell viability at 10 uM preincubated for 2 hrs followed by thapsigargin addition measured after 24 hrs by CCK8 assay relative to control; type: cell-based; conditions: Chlorocebus aethiops, read-out: Activity
Method in brief: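 BGMK cells subcultured at 1.2×10^4 cells/ml, pretreated with compound 2 h, then thapsigargin 0.15 μM (150 nM) added for 24 h. Cells then washed, fed fresh complete DMEM plus CCK-8 reagent, incubated 2 h, absorbance read as viability. Salubrinal included as positive control; data as mean ± SEM.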

[2] = biological target: SUMO-activating enzyme (Homo sapiens) (UniProt Q9UBE0+Q9UBT2); experiment: Induction of SUMO-E1/E2 (unknown origin) mediated sumoylation of His-RanGap-1 after 30 mins by HTRF assay relative to control; type: protein-complex assay; design: concentration or dose not given beside the values
[3] = (§1) Cytoprotective activity in rat CSM14.1 cells assessed as reduction in thapsigargin-induced ER stress-mediated cell death preincubated for 2 hrs followed by thapsigargin addition measured after 20 hrs by ATPlite assay; type: functional, cell-based
Method in brief: (§2)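 Rat striatal neuroprogenitor CSM14.1 cells were trypsinized, plated in 96-well plates and held overnight at 32 °C. Cells were pretreated with compound for 2 h, then given thapsigargin in DMEM (15 μM final) for another 20 h. Viability was read as cellular ATP content. Thapsigargin without compound served as the 100% death reference and DMSO without thapsigargin as the 100% viability reference. Dose-response data are given as mean ± SEM.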

Rattus norvegicus = species: Rattus norvegicus; experiment: as §1; type: functional, cell-based; method in brief: as §2

Row | Structure (SMILES) | viability at 10 µM [1] | Activity [2] | pEC50 [3] | Activity (Rattus norvegicus)
1 | O=C(Nc1nc(-c2ccccn2)cs1)c1ccc(Cl)s1 | 45.3% | 25% | – | –
2 | CC(=O)Nc1ccc(S(=O)(=O)Nc2cccc3cccnc23)cc1 | 53.7% | 28% | – | –
3 | Cc1ccc2sc(NNC(=O)c3cc(=O)c4ccccc4o3)nc2c1C | 54.9% | 38% | 5.01 to 5.92 | Dose-dependent effect
4 | O=S(=O)(Nc1cccc2cccnc12)c1ccccc1 | 35.2% | 25% | – | –
5 | O=C(Nc1nc(-c2ccccn2)cs1)C1COc2ccccc2O1 (centres undefined) | 81.4% | 53% | 5.01 to 5.92 | Dose-dependent effect
6 | O=C(Nc1nc(-c2ccccn2)cs1)c1ccc(Br)s1 | 83.3% | 37% | – | –
7 | O=S(=O)(Nc1cccc2cccnc12)c1ccc(S(=O)(=O)N2CCCC2)cc1 | 62.4% | 43% | 5.01 to 5.92 | Dose-dependent effect
8 | COc1cccc2sc(NNC(=O)C3COc4ccccc4O3)nc12 (centres undefined) | 38.4% | 17% | – | –
9 | O=C(/C=C/c1ccccc1)NC(NC(=S)Nc1cccc2cccnc12)C(Cl)(Cl)Cl (centres undefined) [SALUBRINAL] | 47.2% | – | – | –
10 | Cc1ccc(S(=O)(=O)Nc2cccc3cccnc23)cc1 | 52% | 29% | – | –
11 | O=C(Nc1nc(-c2ccccn2)cs1)c1ccc2c(c1)OCCO2 | 54.9% | 20% | – | –
12 | Cc1cc(C)c2nc(NNC(=O)c3cc(=O)c4ccccc4o3)sc2c1 | 60.3% | 33% | – | –
